Experimental findings from ChEMBL document CHEMBL1122207, “Antitumor agents. 2. Bisguanylhydrazones of anthracene-9,10-dicarboxaldehydes” (1982) are described below.

What is called ILS is the gain in survival time of treated over control animals, in per cent. High values mean much gain in survival, low ones little gain in survival. By Inhibition is commonly meant the relative decrease from the control value, in per cent. Higher therefore signals strong suppression.

What all share (type): functional
Assay [1] deals with Mus musculus. The experiment in a line: Percent increase in median life span of BDF1 mice with P-388 leukemia at dose 3.1 mg/kg administered intraperitoneally. The conditions noted are these: BDF1, P388, ip, route intraperitoneal.
The species entered for assay [2] is Mus musculus. As to the kind of experiment: Anticancer activity measured as the number of survivors of the total treated mice with P-388 leukemia at 30 days. The essentials:
(§1)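 BDF1 or CDF1 mice given 10^6 ascitic P-388 leukemia cells ip, then treated ip on days 1, 5 and 9. Cures are survivors over total treated at 30 days.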

The subject of assay [3] is Mus musculus. The experiment in a line: Percent increase in median life span of BDF1 mice with B-16 melanoma at dose 6.25 mg/kg administered intraperitoneally. The conditions noted are these: BDF1, B16, ip, route intraperitoneal. The essentials:
(§2)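 BDF1 mice were implanted ip with a homogenate from 0.05 g of B-16 melanoma. Ip dosing ran on days 1-9, starting 24 h after implant, in dose-response studies following NCI protocols. The read-out was percent increase in life span (ILS). T/C ≥125% was taken as significant.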

The species entered for assay [4] is Mus musculus. The experiment in a line: Cures is the number of survivors of the total treated mice (10) with B-16 melanoma, at 60 days. A digest of the protocol: (§3)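 BDF1 mice were implanted ip with a homogenate from 0.05 g of B-16 melanoma and dosed ip on days 1-9. Cures are survivors over total at 60 days.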
The species entered for assay [5] is Mus musculus. The experiment in a line: Cures is the number of survivors of the total treated mice (10) with advanced B-16 melanoma, at 30 days.
The species named for assay [6] is Mus musculus. As to the kind of experiment: Cures is the number of survivors of the total treated mice (6) with P-388 leukemia, at 30 days. A digest of the protocol: as §1
Assay [7] relates to Mus musculus. The experiment in a line: Percent increase in median life span of BDF1 mice with advanced B-16 melanoma at dose 12.5 mg/kg administered intraperitoneally; 5, 9, 13 days of ip treatment relative to tumor inoculation. As to conditions: BDF1, B16, ip, 312 h, route intraperitoneal.
Assay [8] concerns Mus musculus. As to the kind of experiment: Percent increase in median life span of BDF1 mice with madison lung 109 leukemia administered intraperitoneally.
The test system of assay [9] is Mus musculus. As to the kind of experiment: Percent increase in median life span of BDF1 mice with P-388 leukemia at dose 12.5 mg/kg administered intraperitoneally; 1, 5, 9 days of ip treatment relative to tumor inoculation. The conditions noted are these: BDF1, P388, ip, 216 h, route intraperitoneal. The essentials:
(§4)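 BDF1 or CDF1 mice given 10^6 ascitic leukemia cells ip, then dosed ip on days 1, 5 and 9. Read-out is percent increase in life span versus untreated controls. Cures were scored as survivors/total at 30 days; when cures reached 50% or more, the run was extended until a specific ILS could be calculated. T/C ≥125% counted as significant.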

The species entered for assay [10] is Mus musculus. The experiment in a line: Cures is the number of survivors of the total treated mice (20) with B-16 melanoma, at 60 days. A digest of the protocol: as §3
The test system of assay [11] is Mus musculus. As to the kind of experiment: Percent tumor inhibition at non-lethal dose was determined in BDF1 mice with madison lung 109 leukemia; 1, 5, 9 days of sc treatment relative to tumor inoculation.
Assay [12] has as its system Mus musculus. The experiment in a line: Percent increase in median life span of BDF1 mice with advanced P-388 leukemia at dose 12.5 mg/kg administered intraperitoneally; 4, 8, 12 days of ip treatment relative to tumor inoculation. As to conditions: P388, ip, 288 h, route intraperitoneal.
The species named for assay [13] is Mus musculus. As to the kind of experiment: Percent increase in median life span of BDF1 mice with advanced L-1210 leukemia.
The species entered for assay [14] is Mus musculus. As to the kind of experiment: Cures is the number of survivors of the total treated mice (20) with Colon 26, at 60 days.
Assay [15] is filed under the species Mus musculus. The experiment in a line: Cures is the number of survivors of the total treated mice (42) with P-388 leukemia, at 30 days. The essentials:
as §1

Assay [16] is filed under the species Mus musculus. The experiment in a line: Cures is the number of survivors of the total treated mice (17) with L-1210 leukemia, at 30 days.
The subject of assay [17] is Mus musculus. The experiment in a line: Cures is the number of survivors of the total treated mice (6) with advanced L-1210 leukemia; treatment day +2 iv. The essentials: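 Advanced L-1210 leukemia, treated iv once on day +2 relative to tumor inoculation.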
Assay [18] deals with Mus musculus. As to the kind of experiment: Percent increase in median life span of BDF1 mice with Colon 26 at dose 6.2 mg/kg administered intraperitoneally; Range is 114-150%; 1, 5, 9 days of ip treatment relative to tumor inoculation. The conditions noted are these: BDF1, Colon 26, ip, 216 h, route intraperitoneal.
For assay [19], the species on record is Mus musculus. As to the kind of experiment: Cures is the number of survivors of the total treated mice (10) with P-388 leukemia, at 30 days. The essentials:
as §1

Assay [20] relates to Mus musculus. As to the kind of experiment: Percent increase in median life span of BDF1 mice with L-1210 leukemia at dose 12.5 mg/kg administered intraperitoneally; 1, 5, 9 days of ip treatment relative to tumor inoculation. The conditions noted are these: BDF1, L1210, ip, 216 h, route intraperitoneal. The essentials: as §4
The subject of assay [21] is Mus musculus. As to the kind of experiment: Percent increase in median life span of BDF1 mice with B-16 melanoma at dose 6 mg/kg administered intraperitoneally; range 98-122%; 1-9 days of ip treatment relative to tumor inoculation. The conditions noted are these: BDF1, B16, ip, route intraperitoneal. The essentials:
as §2

Assay [22] relates to Mus musculus. As to the kind of experiment: Percent increase in median life span of BDF1 mice with Colon 26 at dose 6.2 mg/kg administered intraperitoneally; 1, 5, 9 days of ip treatment relative to tumor inoculation. The conditions noted are these: BDF1, Colon 26, ip, 216 h, route intraperitoneal.
The species named for assay [23] is Mus musculus. As to the kind of experiment: Cures is the number of survivors of the total treated mice (6) with L-1210 leukemia, at 30 days.
Assay [24] has as its system Mus musculus. As to the kind of experiment: Percent increase in median life span of BDF1 mice with B-16 melanoma at dose 3 mg/kg administered intraperitoneally; range 116-129%, 1-9 days of ip treatment relative to tumor inoculation. The conditions noted are these: BDF1, B16, ip, route intraperitoneal. The essentials:
as §2

Assay [25] relates to Mus musculus. As to the kind of experiment: Percent increase in median life span of BDF1 mice with P-388 leukemia at dose 6.25 mg/kg administered intraperitoneally; 1, 5, 9 days of ip treatment relative to tumor inoculation. The conditions noted are these: BDF1, P388, ip, 216 h, route intraperitoneal. A digest of the protocol:
as §4

The species entered for assay [26] is Mus musculus. As to the kind of experiment: Cures is the number of survivors of the total treated mice (10) with Colon 26, at 60 days.
The species named for assay [27] is Mus musculus. As to the kind of experiment: Cures is the number of survivors of the total treated mice (18) with P-388 leukemia, at 30 days. A digest of the protocol: as §1
For assay [28], the system named is Mus musculus. The experiment in a line: Percent increase in median life span of BDF1 mice with L-1210 leukemia at dose 6.2 mg/kg administered intraperitoneally; 1, 5, 9 days of ip treatment relative to tumor inoculation. As to conditions: BDF1, L1210, ip, 216 h, route intraperitoneal. A digest of the protocol:
as §4

Assay [29] has as its system Mus musculus. As to the kind of experiment: Percent increase in median life span of BDF1 mice with advanced B-16 melanoma at dose 6.2 mg/kg administered intraperitoneally; 5, 9, 13 days of ip treatment relative to tumor inoculation. The conditions noted are these: B16, ip, 312 h, route intraperitoneal.
The test system of assay [30] is Mus musculus. As to the kind of experiment: Percent increase in median life span of BDF1 mice with B-16 melanoma at dose 3 mg/kg administered intraperitoneally; 1-9 days of ip treatment relative to tumor inoculation. As to conditions: BDF1, B16, ip, route intraperitoneal. A digest of the protocol:
as §2

Assay [31] relates to Mus musculus. As to the kind of experiment: Percent increase in median life span of BDF1 mice with Colon 26 at dose 3.1 mg/kg administered intraperitoneally; 1, 5, 9 days of ip treatment relative to tumor inoculation. The conditions noted are these: BDF1, Colon 26, ip, 216 h, route intraperitoneal.
The species named for assay [32] is Mus musculus. The experiment in a line: Cures is the number of survivors of the total treated mice (8) with Colon 26, at 60 days.
For assay [33], the species on record is Mus musculus. The experiment in a line: Cures is the number of survivors of the total treated mice (10) with B-16 melanoma, at 60 days. A digest of the protocol:
as §3

For assay [34], the species on record is Mus musculus. The experiment in a line: Cures is the number of survivors of the total treated mice (6) with advanced L-1210 leukemia, at 30 days. A digest of the protocol:
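Advanced L-1210 leukemia, with ip treatment on days 5, 9 and 13 relative to tumor inoculation.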

Assay [35] deals with Mus musculus. The experiment in a line: Percent increase in median life span of BDF1 mice with advanced L-1210 leukemia at dose 6.2 mg/kg administered intraperitoneally; treatment day +2 iv. The conditions noted are these: L1210.
In assay [36] the test system is Mus musculus. The experiment in a line: Percent increase in median life span of BDF1 mice with P-388 leukemia at dose 300 mg/kg administered intraperitoneally. As to conditions: BDF1, P388, ip, route intraperitoneal.
Assay [37] deals with Mus musculus. The experiment in a line: Percent increase in median life span of BDF1 mice with B-16 melanoma at dose 300 mg/kg administered intraperitoneally. The conditions noted are these: BDF1, B16, ip, route intraperitoneal. A digest of the protocol: as §2

The structures appear in SMILES notation. A value given as a limit tells only on which side of the number the result lay.

`CCc1ccc2c(/C=N/NC3=NCCN3)c3ccccc3c(/C=N/NC3=NCCN3)c2c1.Cl.Cl`: the ILS at 3.1 mg/kg in assay [1] came out at 64%. Besides, the Cures is listed as 0 in assay [2] and 1 in assay [4]. This compound also had an ILS at 6.25 mg/kg in assay [3] of 97%.

Take `C(=N\NC1=NCCN1)/c1c2ccccc2c(/C=N/NC2=NCCN2)c2ccccc12` [BISANTRENE]: the Cures in assay [5] is recorded as 2; in assay [6], 0; in assay [10], 2; in assay [14] it was 6; in [15] it was 17; in [16], 0. For the same compound, the Cures in [17] amounted to 0; in assay [19], 2. In addition, the ILS at 12.5 mg/kg in [7] came to 54%; in assay [9], 137%; in assay [12], 76%; in assay [20] it was 62%. The figures for the ILS in assay [8] and in assay [13] were below 25% and 48%, respectively. The compound further returned an Inhibition in [11] of 20%. This compound gave an ILS at 6.2 mg/kg in [18] of 114%. This compound yielded an ILS at 6 mg/kg in [21] of 122%.

On to `CN(C)C(=N)N/N=C/c1c2ccccc2c(/C=N/N=C(\N)N(C)C)c2ccccc12`, for which the Cures in assay [5] is listed as 2; in assay [10] it was 2; in assay [23], 0; in assay [26], 1; in [27], 3. Besides, the results for the ILS at 6.2 mg/kg in [22], in assay [28] and in assay [29] were 167%, 100% and 41%, respectively. In assay [24], this compound showed an increase in lifespan (ILS) at 3 mg/kg of 125%. Moreover, the increase in lifespan (ILS) at 6.25 mg/kg in assay [25] stood at 103%.

With `Cl.Cl.Clc1ccc2c(/C=N/NC3=NCCCN3)c3ccccc3c(/C=N/NC3=NCCCN3)c2c1`, in assay [30], the ILS at 3 mg/kg turned out to be 194%. In [31], this compound showed an increase in life span (ILS) at 3.1 mg/kg of 175%. Besides, the results for the Cures in assay [32], in assay [33] and in assay [34] were 1, 6 and 0, respectively. The compound further came in with an ILS in assay [8] below 25%. Besides, the Inhibition in assay [11] is reported as 16%. Moreover, the ILS at 6.25 mg/kg in assay [25] came to 127%. This compound displayed an increase in life span (ILS) at 12.5 mg/kg in assay [12] of 80%. Also, the ILS at 6.2 mg/kg in assay [35] worked out at 28%.

Regarding `N/C(S)=N/N=C/c1c2ccccc2c(/C=N/N=C(\N)S)c2ccccc12`, the ILS at 300 mg/kg worked out at 71% in [36] and 0% in assay [37]. In [2], the Cures was 0.
